Assay results from different studies.
Each line is one published result; the experiments were not run side by side.
Cell line: A549
Observed: cell growth or viability

SMILES | method | concentration | inhibition [%]
COc1cc2ncnc(NN=C3C(=O)Nc4ccc(Br)cc43)c2cc1OC | – | 10 µM | -4.3
O=C(CN1C(=O)/C(=C/c2cccc(Br)c2)SC1=S)Nc1ccccc1 | MTT | 10 µM | 25.8
COc1cc(CNC(=O)C[C@H](C)CCC=C(C)C)ccc1OCc1cn(-c2ccc(Cl)cc2)nn1 | SRB | 10 µM | 55
COc1ccc(-c2nc(NN=C3C(=O)Nc4ccc(Cl)cc43)c3ccccc3n2)cc1OC | – | 30 µM | 10.9
CCN(CC)CCNC(=O)c1c(C)[nH]c(/C=C2\C(=O)Nc3ccc(F)cc32)c1C | – | 30 µM | 85.7
O=C(CN1C(=O)/C(=C/c2ccc(Cl)cc2)SC1=S)Nc1ccccc1 | MTT | 10 µM | 36.7
COc1ccc(-c2nc(NN=C3C(=O)Nc4ccccc43)c3ccccc3n2)cc1OC | – | 30 µM | 58.6
O=C(CN1C(=O)/C(=C/c2ccccc2Cl)SC1=S)Nc1ccccc1 | MTT | 10 µM | 20.5
COc1ccc2c(c1)/C(=N/NC(=O)c1cc3ccccc3[nH]1)C(=O)N2C | – | 30 µM | 97.4
Cc1ccc2c(c1)C(=NNc1nnc(Cc3ccccc3)c3ccccc13)C(=O)N2 | – | 30 µM | 85
CN1C(=O)/C(=N\NC(=O)c2cc3ccccc3[nH]2)c2cc(Cl)ccc21 | – | 30 µM | 95.8
COc1cc2ncnc(NN=C3C(=O)Nc4ccc(C)cc43)c2cc1OC | – | 30 µM | 20.5
CN1C(=O)/C(=N\NC(=O)c2cc3ccccc3[nH]2)c2cc(F)ccc21 | – | 30 µM | 90.3
O=C(CN1C(=O)/C(=C/c2ccncc2)SC1=S)Nc1ccccc1 | MTT | 10 µM | 25.9
Cn1c(=O)c(NN=C2C(=O)Nc3ccccc32)nc2ccccc21 | – | 30 µM | 95.2
CN1C(=O)/C(=N\NC(=O)c2cc3ccccc3[nH]2)c2ccccc21 | – | 30 µM | 94.9
COc1ccc(/C=C2\SC(=S)N(CC(=O)Nc3ccccc3)C2=O)cc1 | MTT | 10 µM | 23
O=C1Nc2ccc(F)cc2/C1=N/NC(=O)c1cc2ccccc2[nH]1 | – | 30 µM | 6.9
COc1cccc(/C=C2\SC(=S)N(CC(=O)Nc3ccccc3)C2=O)c1 | MTT | 10 µM | 25.7
